Measured values gathered from unrelated publications.
Protocols differ between the studies behind these lines.
RPS6KA1: Ribosomal protein S6 kinase alpha-1 (RPS6KA1, Homo sapiens, UniProt Q15418)
RPS6KA1 C-terminal kinase domain: Ribosomal protein S6 kinase alpha-1, C-terminal kinase domain (RPS6KA1, Homo sapiens, UniProt Q15418)

C#Cc1n[nH]c2c(-c3cn([C@@H](C)c4ccccc4)c(=O)[nH]c3=O)cc(F)cc12  inhibition (RPS6KA1; enzyme activity, inhibitor; 0.1 µM): 6.2%
Nc1ncc(-c2nc(N3CCOCC3)nc(N3CCOCC3)n2)c(C(F)F)n1  remaining binding (RPS6KA1 C-terminal kinase domain; binding, competition with immobilised ligand; 10 µM): 88%
Cc1nn(C)cc1-c1nc2c(N3CCN(Cc4ccc(Cl)cc4)CC3)c(Cl)cnc2[nH]1  remaining binding (Ribosomal protein S6 kinase alpha-1, N-terminal kinase domain (RPS6KA1, Homo sapiens, UniProt Q15418); binding, competition with immobilised ligand; 1 µM): 100%
O=c1[nH]c2ccccc2n1C1CCN(Cc2ccc(-c3[nH]c4cc5ncnc5cc4nc3-c3ccccc3)cc2)CC1  remaining signal (RPS6KA1; cell-free assay; 0.5 µM): 101%
Cn1cncc1[C@@](O)(COc1ccc(C#N)cc1-c1ccc(OC(F)(F)F)cc1)c1ccc(C#N)cc1  remaining binding (RPS6KA1 C-terminal kinase domain; cell-free assay, competition with immobilised ligand; 1 µM): 100%
Cn1cc(-c2cc(F)cc(N3CCn4c(cc5c4CCCC5)C3=O)c2CO)cc(Nc2ccc(N3CCN(C4COC4)CC3)cn2)c1=O  inhibition (RPS6KA1; enzyme activity, inhibitor; 0.1 µM): 0%
CC(C)(C)c1cc(C=C(C#N)C#N)cc(Br)c1O  remaining activity (RPS6KA1; enzyme activity, inhibitor; 0.5 µM): 104%
Cn1cc(-c2cccc(N3CCc4c(sc5c4CC(C)(C)C5)C3=O)c2CO)cc(Nc2ccncn2)c1=O  inhibition (RPS6KA1; enzyme activity, inhibitor; 1 µM): -1%
C#Cc1n[nH]c2c(-c3cn([C@@H](C)c4ccccn4)c(=O)[nH]c3=O)cc(F)cc12  inhibition (RPS6KA1; enzyme activity, inhibitor; 0.1 µM): 7.4%
N#CC1(c2ccccn2)CCN(Cc2cc(C(=O)O)c(=O)n3ccccc23)CC1  remaining binding (RPS6KA1 C-terminal kinase domain; cell-free assay, competition with immobilised ligand; 1 µM): 100%
